The values that follow come from paper PMC2094070 (Nucleic Acids Research, 2007).

Where only a bound is given, the exact number is not on record here.

The subject of assay [1] is M. smegmatis mutants carrying human–bacterial hybrid ribosomes (Homo sapiens helix 44 decoding site). Kind of assay: MIC broth microdilution, cells with human-bacterial hybrid ribosomes. It is filed as cell-based, Mycobacterium smegmatis. Particulars: for Relative resistance (ratio of mutant to wild-type MIC): human hybrids versus wild-type M. smegmatis; for MIC: M. smegmatis cells with Homo sapiens hybrid ribosomes, 37°C, 72 h.

Assay [2] has as its system M. smegmatis Leishmania hybrids (Leishmania/Trypanosoma decoding site). Kind of assay: MIC broth microdilution, cells with Leishmania/Trypanosoma hybrid ribosomes. The format is cell-based, Mycobacterium smegmatis. The conditions noted are these: for Relative resistance (ratio of mutant to wild-type MIC): Leishmania hybrids versus wild-type M. smegmatis; for MIC: M. smegmatis cells with Leishmania/Trypanosoma hybrid ribosomes, 37°C, 72 h.

Assay [3] has as its system wild-type M. smegmatis 70S ribosomes. The assay is described as follows: Cell-free luciferase translation assay, wild-type ribosomes. It is filed as biochemical. Particulars: read-out: IC50, inhibition of luciferase synthesis; Mycobacterium smegmatis wild-type ribosomes; coupled transcription–translation, 37°C, 60 min.
Assay [4] concerns cytosolic ribosomes in rabbit reticulocyte lysate. Kind of assay: Rabbit reticulocyte translation assay. The conditions noted are these: read-out: IC50, inhibition of luciferase synthesis, luciferase mRNA, 30°C, 90 min. The format is biochemical. Summed up: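 Rabbit reticulocyte lysate supplied cytosolic ribosomes to translate firefly luciferase control mRNA (500 ng), with amino acids (100 μM each) and RNasin. Aminoglycosides were added as serial dilutions, then incubated at 30°C for 90 min. Luciferase substrate was added and luminescent activity read. IC50 and the 100% value came from best-fit nonlinear regression.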

For assay [5], the system named is Mycobacterium smegmatis wild-type. Kind of assay: MIC broth microdilution, wild-type strain. It is filed as cell-based. Particulars: 37°C, 72 h.
Assay [6] deals with Mycobacterium smegmatis hybrids with a Blastocrithidia decoding region. Kind of assay: MIC broth microdilution, cells with Blastocrithidia hybrid ribosomes. The format is cell-based. The conditions noted are these: M. smegmatis cells with Blastocrithidia hybrid ribosomes; 37°C, 72 h.

For `CNC(C)C1CCC(N)C(OC2C(N)CC(N)C(OC3OCC(C)(O)C(NC)C3O)C2O)O1` (stereo not shown) [Gentamicin, gentamicin], the “Relative resistance (ratio of mutant to wild-type MIC)” value in assay [1] and in assay [2] was not below 1024 in each case.

With `CCN[C@@H]1C[C@H](N)[C@@H](O[C@H]2OC(CN)=CC[C@H]2N)[C@H](O)[C@H]1O[C@H]1OC[C@](C)(O)[C@H](NC)[C@H]1O` [Netilmicin, netilmicin], the “Relative resistance (ratio of mutant to wild-type MIC)” value in assay [1] and in assay [2] was not below 1024 in each case. Moreover, the IC50 amounted to 50 nM in assay [3] and 58000 nM in assay [4].

With neomycin, the MIC is 0.5 µg/mL in assay [5], more than 1024 µg/mL in assay [1], more than 1024 µg/mL in assay [2] and 1 µg/mL in assay [6]. For the same compound, the “Relative resistance (ratio of mutant to wild-type MIC)” value in assay [1] and in assay [2] was not below 1024 in each case. Moreover, the IC50 in assay [3] amounted to 40 nM; in assay [4] it was 18000 nM.

kanamycin A: the MIC in assay [5] was 1 µg/mL; in assay [1], more than 1024 µg/mL; in assay [2], more than 1024 µg/mL; in assay [6], 1 µg/mL. In addition, the “Relative resistance (ratio of mutant to wild-type MIC)” value in assay [1] and in assay [2] was not below 1024 throughout. Also, the IC50 in assay [3] worked out at 50 nM; in assay [4], 67000 nM.

For the compound `CN[C@@H]1[C@@H](O)[C@@H](O[C@@H]2[C@@H](O)[C@H](O[C@H]3O[C@H]([C@@H](C)O)[C@@H](O)[C@H](O)[C@H]3N)[C@@H](N)C[C@H]2N)OC[C@]1(C)O` [Geneticin, geneticin (G418)], the figures for the IC50 in assay [3] and in assay [4] were 30 nM and 200 nM, respectively.

Regarding `NC[C@H]1O[C@H](O[C@H]2[C@H](O)[C@@H](O[C@H]3O[C@H](CO)[C@@H](O)[C@H](N)[C@H]3O)[C@H](N)C[C@@H]2N)[C@H](N)C[C@@H]1O` [Tobramycin, tobramycin], the “Relative resistance (ratio of mutant to wild-type MIC)” value in assay [1] and in assay [2] was not below 1024 in each case. Moreover, the IC50 amounted to 20 nM in assay [3] and 38000 nM in assay [4].

Regarding `NC[C@@H]1O[C@H](O[C@H]2[C@@H](O)[C@H](O[C@@H]3[C@@H](O)[C@H](N)C[C@H](N)[C@H]3O[C@H]3O[C@H](CO)[C@@H](O)[C@H](O)[C@H]3N)O[C@@H]2CO)[C@H](N)[C@@H](O)[C@@H]1O` [Paromomycin, paromomycin], the “Relative resistance (ratio of mutant to wild-type MIC)” value in assay [1] is listed as not below 1024. In addition, the IC50 is 30 nM in assay [3] and 9200 nM in assay [4].
